ChEMBL document CHEMBL3351797, “Synthesis, in vitro and in silico studies of a PPARγ and GLUT-4 modulator with hypoglycemic effect” (2014)
Activity calls are given as the source filed them. No cut-off for these calls is given here.

Columns and labels:
Rattus norvegicus [1] = test: Antidiabetic activity in streptozotocin-nicotinamide-induced NIDDM Wistar rat model assessed as reduction in blood glucose level at 5 mg/kg administered intragastrically measured at 1 hr post dose relative to control; format: functional; parameters: scale not given: the % may be the effect or the level left; details: route intragastric
How it was run: (§1)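 Streptozotocin–nicotinamide-induced diabetic rats received one intragastric dose (test agent 50 mg/Kg; glibenclamide 5 mg/Kg as hypoglycemic control). Blood glucose was sampled at 0, 1, 3, 5 and 7 h after dosing. Change was expressed as percentage variation of glycemia from zero hour, negative meaning a decrease. Values are mean ± SEM (n = 6), compared with a control group.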

Rattus norvegicus [2] = test: Antidiabetic activity in streptozotocin-nicotinamide-induced NIDDM Wistar rat model assessed as reduction in blood glucose level at 5 mg/kg administered intragastrically measured at 3 hrs post dose relative to control; format: functional; parameters: scale not given: the % may be the effect or the level left; details: route intragastric; how it was run: as §1
Rattus norvegicus [3] = test: Antidiabetic activity in streptozotocin-nicotinamide-induced NIDDM Wistar rat model assessed as reduction in blood glucose level at 5 mg/kg administered intragastrically measured at 5 hrs post dose relative to control; format: functional; parameters: scale not given: the % may be the effect or the level left; details: route intragastric; how it was run: as §1
Rattus norvegicus [4] = test: Antidiabetic activity in streptozotocin-nicotinamide-induced NIDDM Wistar rat model assessed as reduction in blood glucose level at 5 mg/kg administered intragastrically measured at 7 hrs post dose relative to control; format: functional; parameters: scale not given: the % may be the effect or the level left; details: route intragastric; how it was run: as §1
3T3-L1 [5] = test: Increase in PPARgamma mRNA expression mouse 3T3L1 cells at 10 uM after 24 hrs by SYBR Green-based expression analysis relative to control; format: functional
3T3-L1 [6] = test: Increase in Glut-4 mRNA expression mouse 3T3L1 cells at 10 uM after 24 hrs by SYBR Green-based expression analysis relative to control; format: functional
3T3-L1 [7] = test: Increase in PPARalpha mRNA expression mouse 3T3L1 cells at 10 uM after 24 hrs by SYBR Green-based expression analysis relative to control; format: functional, cell-based
Rattus norvegicus [8] = test: Antidiabetic activity in streptozotocin-nicotinamide-induced NIDDM Wistar rat model assessed as reduction in blood glucose level at 50 mg/kg administered intragastrically measured at 1 hr post dose relative to control; format: functional; parameters: scale not given: the % may be the effect or the level left; details: route intragastric; how it was run: as §1
Rattus norvegicus [9] = test: Antidiabetic activity in streptozotocin-nicotinamide-induced NIDDM Wistar rat model assessed as reduction in blood glucose level at 50 mg/kg administered intragastrically measured at 3 hrs post dose relative to control; format: functional; parameters: scale not given: the % may be the effect or the level left; details: route intragastric; how it was run: as §1
Rattus norvegicus [10] = test: Antidiabetic activity in streptozotocin-nicotinamide-induced NIDDM Wistar rat model assessed as reduction in blood glucose level at 50 mg/kg administered intragastrically measured at 5 hrs post dose relative to control; format: functional; parameters: scale not given: the % may be the effect or the level left; details: route intragastric; how it was run: as §1
Rattus norvegicus [11] = test: Antidiabetic activity in streptozotocin-nicotinamide-induced NIDDM Wistar rat model assessed as reduction in blood glucose level at 50 mg/kg administered intragastrically measured at 7 hrs post dose relative to control; format: functional; parameters: scale not given: the % may be the effect or the level left; details: route intragastric; how it was run: as §1

Question: `COc1ccc(Cl)cc1C(=O)NCCc1ccc(S(=O)(=O)NC(=O)NC2CCCCC2)cc1` [GLYBURIDE] was tested. Which Activity (Rattus norvegicus [1]) did it give?
Answer: 20.5%

Question: What about the Activity (Rattus norvegicus [2]) of the same molecule?
Answer: 36.3%

Question: What about the Activity (Rattus norvegicus [3]) of the same molecule?
Answer: 37.5%

Question: What about the Activity (Rattus norvegicus [4]) of the same molecule?
Answer: 43.6%

Question: For `CCOC(=O)COc1ccc(NC(=O)COc2ccc(/C=C3\SC(=O)NC3=O)cc2)cc1`, which “fold change (FC)” value (3T3-L1 [5]) is on record?
Answer: 2

Question: And the “fold change (FC)” value (3T3-L1 [6])?
Answer: 2

Question: And the Activity (3T3-L1 [7])?
Answer: inactive

Question: And the Activity (Rattus norvegicus [8])?
Answer: 4.4%

Question: And the Activity (Rattus norvegicus [9])?
Answer: 20.5%

Question: What about the Activity (Rattus norvegicus [10]) of the same molecule?
Answer: 36.7%

Question: And the Activity (Rattus norvegicus [11])?
Answer: 31%

Question: `O=C(O)COc1ccc(NC(=O)COc2ccc(/C=C3\SC(=O)NC3=O)cc2)cc1` was tested. Which “fold change (FC)” value (3T3-L1 [5]) did it give?
Answer: 2

Question: And the “fold change (FC)” value (3T3-L1 [6])?
Answer: 2

Question: What about the Activity (3T3-L1 [7]) of the same molecule?
Answer: inactive
